In ChEMBL document CHEMBL1141692, “Benzimidazole-substituted (3-phenoxypropyl)amines as histamine H3 receptor ligands” (Bioorg Med Chem Lett, 2008):

Experiments:
[1] = Cmax (0 to 6 hrs) in rat at 10 mg/kg, po; type: ADME, organism-based; design: dose 10 mg/kg, route oral; settings: in vivo
Outline: (§1)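 Oral dosing in rat at 10 mg/kg in methyl cellulose, n = 2, in a high-throughput PK assay. Plasma was sampled over 0–6 h time points to give AUC and Cmax.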

Histamine H3 receptor [2] = target: T1, Histamine H3 receptor (Homo sapiens, UniProt Q9Y5N1); test: Displacement of [3H]N-alpha-methylhistamine from human histamine H3 receptor expressed in HEK cells by scintillation counting; type: cell-based, HEK293
T1 sequence (Q9Y5N1 whole entry): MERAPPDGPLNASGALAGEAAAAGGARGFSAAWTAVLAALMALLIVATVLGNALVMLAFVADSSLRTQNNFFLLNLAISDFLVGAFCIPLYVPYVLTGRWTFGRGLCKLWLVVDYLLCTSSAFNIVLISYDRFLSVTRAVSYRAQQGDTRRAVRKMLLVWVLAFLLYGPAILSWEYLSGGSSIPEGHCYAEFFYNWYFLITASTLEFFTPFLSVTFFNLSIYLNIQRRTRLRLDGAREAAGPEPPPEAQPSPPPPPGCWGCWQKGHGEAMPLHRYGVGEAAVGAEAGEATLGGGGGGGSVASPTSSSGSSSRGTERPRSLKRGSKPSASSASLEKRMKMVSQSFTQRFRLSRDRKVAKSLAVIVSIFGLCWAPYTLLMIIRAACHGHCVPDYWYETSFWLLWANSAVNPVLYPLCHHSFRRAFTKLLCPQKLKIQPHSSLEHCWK
Outline: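 Membranes (P2 pellet) from rHu H3–HEK cells were incubated in 50 mM Tris–HCl, pH 7.4, with 1 nM [3H]N-α-methylhistamine (82 Ci/mmol). Compounds were tested at half-log steps over a five-log range. Nonspecific binding was defined with 10^-5 M thioperamide. Incubation ran 30 min at 30 °C, then mixtures were filtered on PEI-soaked GF/B filters, washed three times and counted. Ki was taken from nonlinear curve fits.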

Histamine H3 receptor [3] = target: T1, Histamine H3 receptor; test: Antagonist activity at human histamine H3 receptor expressed in HEK293 cells assessed as reversal of N-alpha-methylhistamine-induced inhibition of forskolin-stimulated cAMP formation; type: functional, cell-based
Cytochrome P450 2D6 = Cytochrome P450 2D6 (Homo sapiens, UniProt P10635); test: Inhibition of CYP2D6 in human liver microsomes up to 30 uM by microtiter plate assay; type: ADME, Microsome
Cytochrome P450 2D6, sequence (P10635 whole entry): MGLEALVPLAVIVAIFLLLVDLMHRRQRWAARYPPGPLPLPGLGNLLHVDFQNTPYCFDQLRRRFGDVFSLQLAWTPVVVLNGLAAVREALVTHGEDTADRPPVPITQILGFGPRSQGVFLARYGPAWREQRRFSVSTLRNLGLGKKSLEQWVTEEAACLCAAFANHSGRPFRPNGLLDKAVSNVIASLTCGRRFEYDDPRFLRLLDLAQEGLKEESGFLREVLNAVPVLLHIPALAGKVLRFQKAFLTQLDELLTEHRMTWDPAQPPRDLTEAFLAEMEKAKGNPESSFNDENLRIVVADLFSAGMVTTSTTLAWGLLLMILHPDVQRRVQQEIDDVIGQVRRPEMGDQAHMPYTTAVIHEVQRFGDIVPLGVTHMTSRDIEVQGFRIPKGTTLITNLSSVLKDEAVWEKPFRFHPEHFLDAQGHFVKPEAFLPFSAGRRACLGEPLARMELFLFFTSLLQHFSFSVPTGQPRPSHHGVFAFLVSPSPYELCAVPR

Histamine H3 receptor [4] = target: Histamine H3 receptor (Mus musculus, UniProt P58406); test: Binding affinity to mouse histamine H3 receptor
Histamine H3 receptor (Mus musculus, UniProt P58406), sequence (P58406 whole entry): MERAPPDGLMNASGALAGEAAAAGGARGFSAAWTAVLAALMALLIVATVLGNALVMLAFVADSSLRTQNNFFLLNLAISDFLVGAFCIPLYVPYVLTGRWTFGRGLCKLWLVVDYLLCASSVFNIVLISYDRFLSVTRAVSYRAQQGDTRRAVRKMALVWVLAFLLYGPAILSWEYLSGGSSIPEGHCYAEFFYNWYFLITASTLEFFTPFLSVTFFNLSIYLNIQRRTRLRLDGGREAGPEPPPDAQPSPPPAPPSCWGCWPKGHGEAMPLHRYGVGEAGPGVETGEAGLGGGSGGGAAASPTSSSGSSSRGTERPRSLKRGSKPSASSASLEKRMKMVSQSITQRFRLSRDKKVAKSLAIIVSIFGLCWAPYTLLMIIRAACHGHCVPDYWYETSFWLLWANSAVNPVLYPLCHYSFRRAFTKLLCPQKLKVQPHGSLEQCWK

Cytochrome P450 3A4 = Cytochrome P450 3A4 (Homo sapiens, UniProt P08684); test: Inhibition of CYP3A4 in human liver microsomes up to 30 uM by microtiter plate assay; type: ADME, Microsome
Cytochrome P450 3A4, sequence (P08684 whole entry): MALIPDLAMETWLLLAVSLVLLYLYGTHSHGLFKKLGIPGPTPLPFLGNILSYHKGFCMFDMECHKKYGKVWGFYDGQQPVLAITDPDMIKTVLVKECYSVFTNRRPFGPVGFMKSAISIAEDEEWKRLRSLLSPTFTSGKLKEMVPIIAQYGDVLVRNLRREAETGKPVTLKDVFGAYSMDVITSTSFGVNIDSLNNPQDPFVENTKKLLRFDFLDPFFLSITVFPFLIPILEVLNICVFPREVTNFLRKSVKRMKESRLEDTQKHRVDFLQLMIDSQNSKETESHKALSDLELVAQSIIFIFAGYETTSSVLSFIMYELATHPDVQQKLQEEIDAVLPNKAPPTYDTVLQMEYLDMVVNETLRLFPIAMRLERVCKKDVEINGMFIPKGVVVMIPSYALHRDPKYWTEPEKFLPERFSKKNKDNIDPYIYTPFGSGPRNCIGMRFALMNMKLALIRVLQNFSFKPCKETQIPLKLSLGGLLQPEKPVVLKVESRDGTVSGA

[5] = target: Voltage-gated inwardly rectifying potassium channel KCNH2 (Homo sapiens, UniProt Q12809); test: Rubidium efflux through human ERG at 5 ug/mL pre-equilibrated for 30 mins by flame atomic absorbance spectroscopy
Voltage-gated inwardly rectifying potassium channel KCNH2, sequence (Q12809 whole entry): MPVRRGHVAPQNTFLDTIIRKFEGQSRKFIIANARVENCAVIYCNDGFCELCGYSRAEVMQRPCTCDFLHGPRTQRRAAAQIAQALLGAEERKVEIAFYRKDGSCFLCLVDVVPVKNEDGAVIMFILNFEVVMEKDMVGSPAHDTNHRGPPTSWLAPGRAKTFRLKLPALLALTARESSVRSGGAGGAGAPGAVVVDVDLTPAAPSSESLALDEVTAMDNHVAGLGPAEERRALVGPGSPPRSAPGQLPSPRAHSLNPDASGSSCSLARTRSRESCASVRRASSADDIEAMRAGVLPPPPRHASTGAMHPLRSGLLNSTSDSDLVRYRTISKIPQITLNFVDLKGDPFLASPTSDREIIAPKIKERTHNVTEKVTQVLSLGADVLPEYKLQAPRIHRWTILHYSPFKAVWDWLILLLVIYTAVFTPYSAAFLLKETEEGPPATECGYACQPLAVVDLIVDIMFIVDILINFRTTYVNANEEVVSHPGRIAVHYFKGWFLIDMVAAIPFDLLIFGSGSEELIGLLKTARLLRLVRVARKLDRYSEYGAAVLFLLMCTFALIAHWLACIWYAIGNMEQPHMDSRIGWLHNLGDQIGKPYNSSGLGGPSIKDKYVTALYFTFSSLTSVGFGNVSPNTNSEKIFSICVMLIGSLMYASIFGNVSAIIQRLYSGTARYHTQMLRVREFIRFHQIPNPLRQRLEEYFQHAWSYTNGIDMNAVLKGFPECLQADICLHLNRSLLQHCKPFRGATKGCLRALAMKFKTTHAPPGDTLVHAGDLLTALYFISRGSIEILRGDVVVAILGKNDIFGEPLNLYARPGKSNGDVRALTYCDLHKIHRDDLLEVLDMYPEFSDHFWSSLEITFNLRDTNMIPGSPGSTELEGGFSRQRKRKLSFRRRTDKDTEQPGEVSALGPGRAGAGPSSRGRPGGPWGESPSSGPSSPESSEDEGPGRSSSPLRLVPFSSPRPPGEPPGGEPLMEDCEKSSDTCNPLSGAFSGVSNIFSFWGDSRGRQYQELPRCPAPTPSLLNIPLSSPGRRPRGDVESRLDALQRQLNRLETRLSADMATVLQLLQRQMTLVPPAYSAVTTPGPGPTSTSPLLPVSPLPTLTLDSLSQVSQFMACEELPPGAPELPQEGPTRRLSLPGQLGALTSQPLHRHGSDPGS

[6] = AUC (0 to 6 hrs) in rat at 10 mg/kg, po; type: ADME, organism-based; design: time < 6 hr, dose 10 mg/kg, route oral; settings: plasma; outline: as §1

SMILES	Ki (Histamine H3 receptor [2]) [nM]	also measured
Fc1ccc2c(c1)nc(-c1ccccn1)n2-c1ccc(OCCCN2CCCCC2)cc1	1.2	Cmax [1]: 393 ng/mL; Ki (Histamine H3 receptor [3]): 0.1 nM; Activity (Cytochrome P450 2D6): Not Active; Ki (Histamine H3 receptor [4]): 1.8 nM; Activity (Cytochrome P450 3A4): Not Active; Rb efflux [5]: 70%; AUC(0-t) at 6 h [6]: 2030 ng·h/mL
Fc1ccc2c(c1)nc(-c1ccccn1)n2-c1ccc(OCCCN2Cc3cccc4cccc(c34)C2)cc1	713	–
Fc1ccc2c(c1)nc(-c1ccccn1)n2-c1ccc(OCCCN2CCSC2)cc1	20	Rb efflux [5]: 42%
CNCCCOc1ccc(-n2c(-c3ccccn3)nc3cc(F)ccc32)cc1	101	–
CCOc1nc2cc(F)ccc2n1-c1ccc(OCCCN2CCCCC2)cc1	15	–
CC1CC(C)CN(CCCOc2ccc(-n3c(-c4ccccn4)nc4cc(F)ccc43)cc2)C1 (stereo not drawn)	11	–
OC1CCN(CCCOc2ccc(-n3c(-c4ccccn4)nc4cc(F)ccc43)cc2)CC1	1.8	Rb efflux [5]: 16%
Fc1ccc2c(c1)nc(-c1ccccn1)n2-c1ccc(OCCCN2CCCCCC2)cc1	5.3	–
NC(=O)C1CCN(CCCOc2ccc(-n3c(-c4ccccn4)nc4cc(F)ccc43)cc2)CC1	20	–
Fc1ccc2c(c1)nc(-c1ccccn1)n2-c1ccc(OCCCN2CCC(Cc3ccccc3)CC2)cc1	2	–
COC(=O)C1CCN(CCCOc2ccc(-n3c(-c4ccccn4)nc4cc(F)ccc43)cc2)CC1	16	Rb efflux [5]: 49%
CN1CCN(CCCOc2ccc(-n3c(-c4ccccn4)nc4cc(F)ccc43)cc2)CC1	13	–
O=c1[nH]c2cc(F)ccc2n1-c1ccc(OCCCN2CCCCC2)cc1	8.7	–
Fc1ccc2c(c1)nc(-c1ccccn1)n2-c1ccc(OCCCN2CCOCC2)cc1	3.4	Rb efflux [5]: 62%
CCSc1nc2cc(F)ccc2n1-c1ccc(OCCCN2CCCCC2)cc1	2.6	–
C[C@@H]1CC[C@@H](C)N1CCCOc1ccc(-n2c(-c3ccccn3)nc3cc(F)ccc32)cc1	5.1	–
Fc1ccc2c(c1)nc(-c1ccccn1)n2-c1ccc(OCCCN2CCCC2)cc1	1.2	–
NC(=O)C1CCCN(CCCOc2ccc(-n3c(-c4ccccn4)nc4cc(F)ccc43)cc2)C1 (stereo not drawn)	11	–
CN1CCCN(CCCOc2ccc(-n3c(-c4ccccn4)nc4cc(F)ccc43)cc2)CC1	3.6	–
Fc1ccc2c(c1)nc(-c1ccccn1)n2-c1ccc(OCCCN2CCc3ccccc3C2)cc1	107	Rb efflux [5]: 94%
Fc1ccc2c(c1)[nH]c(=S)n2-c1ccc(OCCCN2CCCCC2)cc1	8	–
